ChEMBL document CHEMBL1123990, “The in vitro dental plaque inhibitory properties of a series of N-[1-alkyl-4(1H)-pyridinylidene]alkylamines” (1988)
Values after ≈ are worked out from the molar mass of the structure shown.

What was measured:
Type in all cases: functional
Actinomyces viscosus [1] = assay: Plaque bactericidal index against Actinomyces viscosus M-100 measured as chlorohexidine coefficient
Outline: (§1)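 Hydroxylapatite-grown plaques were exposed once daily for 2 min to varying concentrations of agent until the organisms were killed. The highest level tested was 0.2% w/v for 5 days. Tests were run in duplicate. PBI is the concentration (mM) × duration (min) × frequency (days) needed for plaque kill. CC is the chlorhexidine PBI divided by the test-agent PBI.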

Streptococcus sobrinus [2] = assay: Minimal bactericidal concentration against Streptococcus sobrinus 6715-13
Outline: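 Plaques were grown on standardized ceramic hydroxylapatite plates and immersed once in agent for 30 min. They were rinsed with sterile distilled water, moved to fresh broth and incubated anaerobically at 37 °C. Kill meant no further culture acid production, no turbidity change, and no growth when 48-h post-treatment plaque samples were subcultured. Tests were run in duplicate.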

Streptococcus sobrinus [3] = assay: Plaque bactericidal index against Streptococcus sobrinus 6715-13 measured as chlorohexidine coefficient; outline: as §1
Actinomyces viscosus [4] = assay: Chlorohexidine coefficient for Actinomyces viscosus M-100; outline: as §1
Streptococcus sobrinus [5] = assay: Chlorohexidine coefficient for Streptococcus sobrinus 6715-13; outline: as §1

Structure (SMILES)	PBI (Actinomyces viscosus [1])	MBC (Streptococcus sobrinus [2]) [µM]	PBI (Streptococcus sobrinus [3])	CC (Actinomyces viscosus [4])	CC (Streptococcus sobrinus [5])
N=C(NCCCCCCNC(=N)NC(=N)Nc1ccc(Cl)cc1)NC(=N)Nc1ccc(Cl)cc1 [CHLORHEXIDINE]	19.2	3200 (≈ 1620 µg/mL)	25.6		
CCCCCCCN=c1ccn(CCCCCC)cc1.Cl	6.4	1600	12.8	3	2
Br.CCCCCCCCN=c1ccn(CC(CC)CCCC)cc1 (stereo not drawn)	12.5	1250	12.5	1.5	2
Br.CCCCCCCCCN=c1ccn(CCCCCCC)cc1	10	1250	10	1.9	2.5
Br.CCCCCCCCn1ccc(=NCC(CC)CCCC)cc1 (stereo not drawn)	10	1250	10	1.9	2.5
CCCCCCCCCCN=c1ccn(CCCCC)cc1.Cl	5.9	290	3	3.2	8.5
Br.CCCCCCCCN=c1ccn(CCCCCC)cc1	13.5	1350	10.8	1.4	2.4
CCCCCCCCCCCCN=c1ccn(C)cc1.I	19.2	1240	12.4	1	2.1
CCCCCCCCCCCCN=c1ccn(Cc2ccccc2)cc1.Cl	10.3	1290	15.4	1.9	1.7
Br.CCCCCCCN=c1ccn(CCCCCCC)cc1	5.4	1350	8	4	3.2
CCCCCCCCCn1ccc(=NCCCCCCCC)cc1.Cl	13.3	1350	13.3	1.4	1.9
Br.CCCCCCCCn1ccc(=NCCCCCCC)cc1	10.4	1300	10.4	1.8	2.5
CCCCCCCCCn1ccc(=NCCCCCCC)cc1.Cl	11.3	1410	8.5	1.7	3
CCCCCCCCCN=c1ccn(CCCCCC)cc1.Cl	2.9	290	2.9	6.6	8.8
